Compound activity from PubChem.
The list is not random: actives were taken first. Their share in the collection is about 1.6%.
NR2E3 ag-1 – inhibitors of NR2E3-RetCOR corepressor binding, primary screen, NR2E3 agonist project, biochemical, TR-FRET, GST-NR2E3, biotin-RetCOR. AID 2300, 2010. 0.12% of 320,000 active. inhibition of corepressor binding, % at 4.78 µM. 1536-well;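 active = percent inhibition above the cutoff of mean plus 3 SD of all tested compounds, set per screening campaign, cut at about 20% in these data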;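 note: 0% = DMSO wells and 100% = biotin wells as full block of FRET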
Target sequence (Q9Y5X4 whole entry, looked up): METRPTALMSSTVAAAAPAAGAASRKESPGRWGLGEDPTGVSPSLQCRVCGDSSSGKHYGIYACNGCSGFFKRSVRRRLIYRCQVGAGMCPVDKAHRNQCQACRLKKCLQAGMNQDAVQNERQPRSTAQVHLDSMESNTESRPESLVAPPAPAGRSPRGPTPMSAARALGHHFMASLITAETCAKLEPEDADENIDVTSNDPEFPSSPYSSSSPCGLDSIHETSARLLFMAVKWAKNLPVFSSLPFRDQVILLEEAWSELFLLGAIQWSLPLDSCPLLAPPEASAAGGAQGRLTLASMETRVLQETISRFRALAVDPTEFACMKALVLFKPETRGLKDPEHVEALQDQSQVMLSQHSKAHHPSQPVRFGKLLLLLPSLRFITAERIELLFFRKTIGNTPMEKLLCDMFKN
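Material: NR2E3–RetCOR corepressor complex / Amount: 1.35 nM GST-NR2E3 / Medium: Tris pH 7.5 / Compound: single nominal compound dose of 4.8 µM / Incubation: 5 h at 4 °C / Technique: TR-FRET, Eu(K)-anti-GST donor, streptavidin-D2 acceptor, ex 340, em 617/671 nm / Read-out basis: percent loss of FRET ratio relative to control wells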
NR2E3 ag-2 – NR2E3 agonists in two-hybrid cells, primary screen, cell-based, luminescence, CHO-S, Gal4-NCOR/VP16-NR2E3; luciferase; inhibition of corepressor binding, % at 3.98 µM; 0.35% of 360,000 active; AID 602229, 2012;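 active = inhibition above the mean of all tested compounds plus 3 SD, cut at about 70% in these data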;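 note: 0% = DMSO with NR2E3 transfected cells and 100% = cells lacking NR2E3 construct; higher means lower luciferase signal from less NR2E3 corepressor binding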
VLA-4 inh – inhibition in human VLA-4 binding assay, primary screen, VLA-4 allosteric modulator project, MLPCN library, flow cytometry, VLA-4 expressing cells. ligand binding flow cytometry. 0.2% of 330,000 active. Integrin alpha-4 (Homo sapiens), P13612. inhibition, % (about 7 µM as worked out from the volumes in the protocol); in the data active = inhibition above about 50%
PG9 binder – binders of HIV-1 gp120 antibody PG9, primary screen, biochemical, TR-FRET. HIV-1 gp120 / PG9 antibody interaction. TR-FRET gp120-PG9 antibody binding. inhibition, % at 6.7 µM. 0.43% of 360,000 active. AID 624416, 2012; in the data active = inhibition above about 8.5%
NR1D1 modulator – modulators of Rev-erb alpha DNA binding, primary screen, biochemical, FITC-DNA, fluorescence polarization, uHTS; Nuclear receptor subfamily 1 group D member 1 (Homo sapiens), P20393; Rev-erbα–FITC-DNA binding, 90 min; activity, % at 10 µM; 0.79% of 370,000 active; AID 1259318, 2017;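 active = activity above about 14%, limit read from the data; passing the limit was not always enough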;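 note: 0% = DMSO wells with 35 nM protein and 100% = DMSO wells with 750 nM protein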
NR1D1 mod conf – modulators of Rev-erb alpha DNA binding, confirmation, biochemical, FITC-DNA, fluorescence polarization, single point | 61% of 3,000 active | shares compounds with NR1D1 modulator | 90 min | activation, % at 25 µM;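 active = activation at or above a set limit, or at least 3 SD above the negative control mean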;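 note: 0% = 35 nM protein with DMSO and 100% = 750 nM protein high control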
RORg DNA counter – modulation of RORgamma DNA binding, dose response, counter-screen for Rev-erb alpha modulator project, biochemical, fluorescence polarization, FITC-DNA | shares compounds with NR1D1 modulator | purified RORgamma protein-FITC-DNA binding | IC50, µM | 8% of 910 active;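 active = Compounds whose fitted half-maximal concentration for disrupting protein-DNA binding is below 10 micromolar; the record names Rev-erb in its text, so the target is in doubt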
An asterisk follows results filed as active; i = inactive; · = no result given.

SMILES	NR2E3 ag-1	NR2E3 ag-2	VLA-4 inh	PG9 binder	NR1D1 modulator	NR1D1 mod conf	others
CCc1nc(Nc2ccccc2OC)c2oc3ccccc3c2n1	1.5	-24.2	-1.0	-2.1	-1.4	·
Cc1ccc2c(COC(=O)c3n[nH]c4ccccc34)cc(=O)oc2c1	-5.5	-91.5	-7.9	6.1	17.1*	14.6
Cc1ccc2nsnc2c1S(=O)(=O)N(Cc1ccco1)Cc1cc2cccc(C)c2[nH]c1=O	-1.3	-26.2	0.0	·	26.4*	14.5
COc1cccc(-c2nc(C(N)=O)c3[nH]c(=O)n(-c4ccccc4)c3n2)c1OC	-1.9	10.5	10.8	1.9	-10.6	·
CCOC(=O)/C(C#N)=C\c1ccc(OCC(=O)Nc2ccc(C)cc2C)c(OC)c1	2.9	2.5	-5.8	2.3	27.6*	20.9*
COc1ccc(CNC(=O)c2sc3nc(C)c(Cl)c(C)c3c2N)cc1	·	·	·	·	-6.8	·
CCOC(=O)c1nn(-c2ccc(F)cc2)c(=O)cc1OCC(=O)Nc1ccc(OCC)cc1	-2.0	-6.3	1.0	-0.5	19.2*	-13.8
CCn1ccnc1[C@@H]1C[C@H]2CN(Cc3ccccc3OC)C(=O)[C@]23CCCN13	-0.5	-16.1	3.8	0.5	24.5*	1.2
COC(=O)CCCC1=CC2=CC(=O)C(C)(OC(=O)c3cccs3)C(=O)C2=CN1CCCCO (stereo not drawn)	-2.0	-15.0	27.9	-1.5	-1.6	·
Cc1cc2cc3c(cc2nc1SCC(=O)Nc1ccccc1)CCC3	0.1	2.6	8.6	-0.9	33.2*	15.4
COc1cc2c(c(OC)c1OC)[C@@]1(c3ccccc3)CCCCC[C@H]1[C@@H]2NC(=O)C(F)(F)F	·	·	·	-2.4	13.1*	5.7
Nc1ccn(C2O[C@H](CO)[C@@H](O)[C@@H]2O)c(=O)n1 (stereo partly drawn)	·	·	·	·	-5.8	·
CC1(C)Cc2nc3sc4c(OCc5ccccc5)ncnc4c3cc2CO1	-2.0	0.6	-9.9	-2.0	38.2*	19.7*
c1ccc(Sc2cnc3ccccc3n2)cc1	3.1	-26.6	14.6	3.8	19.5*	21.6*
Cc1ccc(S(=O)(=O)N2CCN(c3ncccn3)CC2)cc1C	3.1	5.7	7.8	-0.3	0.9	·
COC(=O)[C@]12C[C@H](CC(=O)N3CCCCC3)C(=O)N(CCc3ccc(OC)c(OC)c3)C1=C[C@H](C(C)(C)C)O[C@@H]2C	·	·	·	·	-2.0	·
CCOC(=O)c1c(NC(=S)Nc2ccc(OC)cc2)sc2c1CCC2	4.4	-8.6	20.4	-1.5	47.1*	37.0*	RORg DNA counter=>40
Oc1ccccc1/C=N/NC(=S)NC1CC2C=CC1C2 (stereo not drawn)	-4.3	-5.6	-0.2	-0.5	-0.5	·
COC(=O)c1ccc(CNC(=O)CN(CCC(C)C)S(=O)(=O)c2ccc3c(c2)OCCO3)cc1	-1.9	-4.5	6.3	1.4	4.0	·
Cc1ccc(CNC(=O)COC(=O)CCOc2ccc(C)cc2)cc1	-0.1	17.6	0.8	-3.4	3.5	·
COC(=O)[C@]12C[C@H](CC(=O)N3CCN(C(=O)C4CC4)CC3)C(=O)N(CCc3ccc(OC)c(OC)c3)C1=C[C@H](C(C)C)O[C@@H]2C1CC1	·	·	·	·	4.0	·
CSc1nc(-c2ccc(Cl)cc2)c(C#N)c(=O)[nH]1	12.4	-27.4	-20.6	3.7	-3.6	·
COc1ccc([C@@H]2CC=C(C(=O)O)[C@H](c3ccccc3)N2S(=O)(=O)c2ccc(C)cc2)cc1OC	-0.9	10.2	22.1	-0.7	0.7	·
COc1cccc(C(=O)Nc2ccc(-c3nc4ccccc4o3)c(O)c2)c1	4.0	-112.9	8.9	1.9	85.5*	64.3*	RORg DNA counter=>40
CC(=O)c1ccc(N2CCN(C(=O)/C=C/c3ccc(S(=O)(=O)N4CCOCC4)cc3)CC2)cc1	5.1	-9.1	5.6	0.5	-0.6	·
SMILES	NR2E3 ag-1	NR2E3 ag-2	VLA-4 inh	PG9 binder	NR1D1 modulator	NR1D1 mod conf	others
CCOc1ccc(-c2cc(C(=O)OC)nc3c2c(=O)n(C)c(=O)n3C)cc1	-1.6	-6.1	14.8	0.6	38.9*	0.3
CNC(=O)CSc1nc(-c2ccccc2)c(-c2ccccc2)o1	-3.1	-2.9	-0.6	0.0	14.0*	11.2
Cc1c(C(=O)O)oc2c1C(=O)CC(C)(C)C2	1.6	-15.2	8.4	-2.1	-2.4	·
COc1cccc(-c2cc(CNC(=O)[C@H]3O[C@@H](n4ccc(=O)[nH]c4=O)[C@H](O)[C@@H]3O)no2)c1	·	-6.3	·	-0.8	0.9	·
O=C(Nc1ccc2c(c1)C(=O)NC2=O)c1ccc2ncsc2c1	4.1	-77.2	5.9	1.7	56.8*	53.5*	RORg DNA counter=6.01*
CCOc1cccc2sc(=NC(=O)c3ccc(S(=O)(=O)N4CCOCC4)cc3)n(C)c12	1.9	4.4	-3.1	-2.1	30.2*	-3.7
O[C@@H]1COC2C1OC[C@@H]2O (stereo partly drawn)	·	·	·	·	0.5	·
O=C(CCCl)NC1CCCCN(Cc2ccc(OC(F)(F)F)cc2)C1=O (stereo not drawn)	·	·	·	·	-5.7	·
COc1ccc(-c2ccc(C#N)c(SCC(=O)Nc3sc4c(c3C#N)CCC4)n2)cc1OC	0.7	-0.5	-2.5	0.4	39.6*	24.0*
CCN1C(=O)C(=CC=CN(C)c2ccccc2)SC1=S	·	-96.0	·	-1.9	42.5*	45.9*	RORg DNA counter=>40
NC1CCCCC1N=Cc1c(O)n(CCc2ccc(F)cc2)c(=O)[nH]c1=O (stereo not drawn)	·	-1.3	·	1.4	0.4	·
CCOC(=O)c1ccccc1NC(=O)Cn1cnc2c(cnn2-c2ccc(OC)cc2)c1=O	3.5	·	-4.3	-1.2	21.8*	9.0
CCOC(=O)c1c(C2CC2)csc1NC(=O)COC(=O)c1cnc(Cl)c(Cl)c1	0.4	-5.3	-1.4	-1.3	81.0*	80.3*	RORg DNA counter=>40
O=C1CCCN1CCCNc1nc2c(S(=O)(=O)c3ccc(Br)cc3)nnn2c2ccccc12	0.1	-6.0	8.1	1.5	30.6*	5.9
COC(=O)c1ccc(-c2ccc3c(c2)[C@]2(CCC[C@@H](O)[C@@H]2NC(=O)CCc2ccccc2)C(=O)N3Cc2ccccc2)cc1	·	·	·	·	0.4	·
COC(=O)c1cc2sccc2n1CC(=O)Nc1cc(OC)cc(OC)c1	1.2	4.0	6.6	-1.4	2.3	·
CCn1c2ccccc2n2c(=O)c(=O)n(CC(=O)Nc3ccc(C(C)C)cc3)nc12	-2.9	7.8	26.5	-1.0	30.7*	3.6
